Values after ≈ are worked out from the molar mass of the structure shown. Values belong to the molecule of their own block, whether it stands above or below them. Active and inactive are the calls of the source. The calls are words filed in the database; no cut-off is given here.
Tests used:
[1] = Cytotoxicity against human HCT116 cells after 72 hrs by CCK8 assay; assay type: functional, cell-based; conditions: HCT-116, 72 h
[2] = Cytotoxicity against human MIAPaCa2 cells after 72 hrs by CCK8 assay; assay type: functional, cell-based; conditions: MIA PaCa-2, 72 h
[3] = Solubility in 80% EtOH/20% water; assay type: physicochemical; conditions: 80% EtOH/20% water; read-out: solubility
[4] = Induction of heat shock response in human HCT116 cells assessed as HSP70 protein expression at IC50 level by western blotting method relative to untreated control; assay type: cell-based; conditions: hct-116
[5] = Induction of heat shock response in human HCT116 cells assessed as HSP90 protein expression at IC50 level by western blotting method relative to untreated control; assay type: cell-based; conditions: hct-116
[6] = Induction of heat shock response in human HCT116 cells assessed as HSF1 protein expression at IC50 level by western blotting method relative to untreated control; assay type: cell-based; conditions: hct-116
[7] = Induction of heat shock response in human HCT116 cells assessed as HSP40 protein expression at IC50 level by western blotting method relative to untreated control; assay type: cell-based; conditions: hct-116
[8] = Induction of heat shock response in human HCT116 cells assessed as HSP27 protein expression at IC50 level by western blotting method relative to untreated control; assay type: cell-based; conditions: hct-116
[9] = Induction of heat shock response in human MIAPaCa2 cells assessed as HSF1 protein expression at IC50 level by western blotting method relative to untreated control; assay type: cell-based; conditions: mia paca-2
[10] = Induction of heat shock response in human MIAPaCa2 cells assessed as HSP90 protein expression at IC50 level by western blotting method relative to untreated control; assay type: cell-based; conditions: mia paca-2
Method in brief: (§1)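 MiaPaCa-2 cells, run alongside HCT-116, treated with compound at the line's level and also at 10-fold above it. Western blotting measured HSF1, hsp90, hsp70, hsp40 and hsp27 protein levels, quantified as fold change versus untreated control.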

[11] = Induction of heat shock response in human MIAPaCa2 cells assessed as HSP70 protein expression at IC50 level by western blotting method relative to untreated control; assay type: cell-based; conditions: mia paca-2
[12] = Induction of heat shock response in human MIAPaCa2 cells assessed as HSP40 protein expression at IC50 level by western blotting method relative to untreated control; assay type: cell-based; conditions: mia paca-2
[13] = Induction of heat shock response in human MIAPaCa2 cells assessed as HSP27 protein expression at IC50 level by western blotting method relative to untreated control; assay type: cell-based; conditions: mia paca-2; method in brief: as §1
HCT-116 [14] = assay: Induction of apoptosis in human HCT116 cells at 1000 nM after 24 hrs by annexin V and 7-AAD staining based flow cytometry; assay type: functional
HCT-116 [15] = assay: Induction of apoptosis in human HCT116 cells assessed as caspase 3/7 activation at 1000 nM after 24 hrs by luminometry; assay type: functional
MIA PaCa-2 = assay: Induction of apoptosis in human MIAPaCa2 cells assessed as caspase 3/7 activation at 1000 nM after 24 hrs by luminometry; assay type: functional
[16] = target: Heat shock protein HSP 90-beta (Oryctolagus cuniculus) (UniProt P30947); conditions: 100 nM
[17] = target: Heat shock protein HSP 90-beta (Homo sapiens) (UniProt P08238); assay: Binding affinity to HSP90 in human HCT116 cells by coomassie blue staining and Western blotting based pull down assay; assay type: cell-based; conditions: HCT-116
Method in brief: (§2)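 Biotin-tagged analogue (0.1 mg) incubated in HCT-116 or MiaPaCa-2 cell lysate, then recovered on NeutrAvidin beads. Bound proteins eluted in sample buffer, visualized by Coomassie stain or Western blot, and identified by nano-LC/MS/MS. Image representative of 3 independent assays.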

[18] = target: Heat shock protein HSP 90-beta (Homo sapiens) (UniProt P08238); assay: Binding affinity to HSP90 in human MIAPaCa2 cells by coomassie blue staining and Western blotting based pull down assay; assay type: cell-based; conditions: MIA PaCa-2; method in brief: as §2

Chain of Heat shock protein HSP 90-beta (Homo sapiens) (P08238 whole entry): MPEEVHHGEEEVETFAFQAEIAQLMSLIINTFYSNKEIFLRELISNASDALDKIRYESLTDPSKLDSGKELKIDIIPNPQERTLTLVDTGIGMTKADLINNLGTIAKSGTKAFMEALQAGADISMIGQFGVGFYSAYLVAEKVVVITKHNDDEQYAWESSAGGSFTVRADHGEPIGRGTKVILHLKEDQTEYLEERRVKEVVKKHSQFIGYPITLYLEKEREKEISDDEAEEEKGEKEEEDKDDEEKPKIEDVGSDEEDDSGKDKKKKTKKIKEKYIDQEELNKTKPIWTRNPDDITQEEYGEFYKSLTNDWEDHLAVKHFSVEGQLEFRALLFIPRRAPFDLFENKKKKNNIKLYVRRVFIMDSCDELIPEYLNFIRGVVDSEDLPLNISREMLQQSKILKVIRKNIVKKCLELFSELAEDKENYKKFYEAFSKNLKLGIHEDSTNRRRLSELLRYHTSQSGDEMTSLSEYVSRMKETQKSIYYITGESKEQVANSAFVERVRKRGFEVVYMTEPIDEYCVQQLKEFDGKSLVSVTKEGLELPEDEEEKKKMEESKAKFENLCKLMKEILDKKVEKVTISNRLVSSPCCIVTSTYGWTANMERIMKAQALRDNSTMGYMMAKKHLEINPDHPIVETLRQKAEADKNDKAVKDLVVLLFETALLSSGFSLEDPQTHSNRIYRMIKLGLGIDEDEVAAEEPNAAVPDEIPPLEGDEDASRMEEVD
Chain of Heat shock protein HSP 90-beta (Oryctolagus cuniculus) (P30947 whole entry): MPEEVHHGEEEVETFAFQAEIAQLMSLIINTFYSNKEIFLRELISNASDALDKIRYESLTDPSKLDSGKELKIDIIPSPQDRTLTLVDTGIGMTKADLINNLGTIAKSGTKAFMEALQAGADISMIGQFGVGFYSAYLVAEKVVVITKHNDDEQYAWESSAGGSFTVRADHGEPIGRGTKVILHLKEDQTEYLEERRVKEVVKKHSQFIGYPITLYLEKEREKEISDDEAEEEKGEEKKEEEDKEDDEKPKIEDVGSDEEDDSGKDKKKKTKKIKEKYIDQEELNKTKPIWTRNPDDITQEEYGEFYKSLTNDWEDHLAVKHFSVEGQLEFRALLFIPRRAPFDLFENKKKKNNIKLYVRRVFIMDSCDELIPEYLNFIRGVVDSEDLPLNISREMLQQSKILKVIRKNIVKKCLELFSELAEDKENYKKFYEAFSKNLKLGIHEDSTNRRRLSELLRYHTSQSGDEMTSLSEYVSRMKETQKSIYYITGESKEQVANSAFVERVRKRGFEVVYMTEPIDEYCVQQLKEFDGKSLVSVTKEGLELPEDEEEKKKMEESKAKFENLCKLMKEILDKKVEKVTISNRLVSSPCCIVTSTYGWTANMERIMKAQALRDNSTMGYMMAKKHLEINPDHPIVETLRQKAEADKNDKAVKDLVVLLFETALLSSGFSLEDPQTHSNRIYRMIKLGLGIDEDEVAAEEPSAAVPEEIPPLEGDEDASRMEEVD

solubility [3]: 1500 µg/mL (≈ 2030 µM)
Structure (SMILES): COc1ccc(C[C@H]2NC(=O)[C@@H](C(c3ccccc3)c3ccccc3)NC(=O)[C@H](CC(C)C)NC(=O)[C@H](C(C)C)N(C)C(=O)[C@@H](CC(C)C)NC2=O)cc1
IC50 [1]: 5.1 µM
IC50 [2]: 4.4 µM

fold change (FC) [4]: 2
fold change (FC) [5]: 2
fold change (FC) [6]: 2
fold change (FC) [7]: 2
fold change (FC) [8]: 2
fold change (FC) [9]: 2
fold change (FC) [10]: 2
fold change (FC) [11]: 2
fold change (FC) [12]: 2
fold change (FC) [13]: 2
inhibition [16]: 17%
Structure (SMILES): C=CCNC1=C2C[C@@H](C)C[C@H](OC)[C@H](O)[C@@H](C)/C=C(\C)[C@H](OC(N)=O)[C@@H](OC)/C=C\C=C(/C)C(=O)NC(=CC1=O)C2=O [TANESPIMYCIN]
Activity (HCT-116 [14]): 25%
fold change (FC) (HCT-116 [15]): 2
fold change (FC) (MIA PaCa-2): 2

Structure (SMILES): CC(C)C[C@@H]1NC(=O)[C@H](C(C)C)N(C)C(=O)[C@@H](CC(C)C)NC(=O)[C@@H](Cc2cccnc2)NC(=O)[C@@H](C(c2ccccc2)c2ccccc2)NC1=O
IC50 [1]: 20.8 µM
IC50 [2]: 23 µM

solubility [3]: 1900 µg/mL (≈ 2540 µM)
Structure (SMILES): CC(C)C[C@@H]1NC(=O)[C@H](C(C)C)N(C)C(=O)[C@@H](CC(C)C)NC(=O)[C@@H](Cc2c[nH]c3ccccc23)NC(=O)[C@@H](C(c2ccccc2)c2ccccc2)NC1=O
IC50 [1]: 3.9 µM
IC50 [2]: 4.5 µM

Activity [17]: Active
Activity [18]: Active
Structure (SMILES): CC(C)C[C@H]1NC(=O)[C@@H](Cc2cscn2)NC(=O)[C@@H](C(c2ccccc2)c2ccccc2)NC(=O)[C@H](CCCCNC(=O)CCOCCOCCOCCOCCNC(=O)CCCC[C@@H]2SC[C@@H]3NC(=O)N[C@@H]32)NC(=O)[C@H](C(C)C)N(C)C1=O
